{
  "source": "ChEMBL document CHEMBL1122501",
  "about": "“Potential antiatherosclerotic agents. 2. (Aralkylamino)- and (alkylamino) benzoic acid analogues of cetaben” (1983)",
  "key": {"[1]": {"system": "Rattus norvegicus", "assay": "In vivo triglyceride lowering activity, dosed at 0.03 % of the diet", "assay_type": "functional", "how_it_was_run": "(§1)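 Male CFE or CD-1 Sprague-Dawley rats, 140-150 g; 8 per control group, 4 per test group. Compound mixed into ground chow (w/w) via MeOH-CHCl3 (1:3) solution, solvent evaporated; controls got solvent-treated chow. Fed ad libitum 5 days, food intake monitored, killed fed and bled. Serum sterols and triglycerides by adapted autoanalyzer methods; mean percent of control, Student's t test.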"}, "[2]": {"system": "Rattus norvegicus", "assay": "In vivo triglyceride lowering activity dosed at 0.10 % of the diet", "assay_type": "functional", "how_it_was_run": "as §1"}, "[3]": {"system": "Rattus norvegicus", "assay": "In vivo Sterol lowering activity at dose as 0.10 % of the diet.", "assay_type": "functional", "how_it_was_run": "as §1"}, "[4]": {"system": "Rattus norvegicus", "assay": "In vivo Sterol lowering activity at dose as 0.03 % of the diet.", "assay_type": "functional", "how_it_was_run": "as §1"}, "[5]": {"system": "Rattus norvegicus", "assay": "In vivo Sterol lowering activity at dose as 0.01 % of the diet..", "assay_type": "functional", "how_it_was_run": "as §1"}, "[6]": {"biological_target": "T1, Sterol O-acyltransferase 1 (Rattus norvegicus) (UniProt O70536)", "T1 sequence (whole entry)": "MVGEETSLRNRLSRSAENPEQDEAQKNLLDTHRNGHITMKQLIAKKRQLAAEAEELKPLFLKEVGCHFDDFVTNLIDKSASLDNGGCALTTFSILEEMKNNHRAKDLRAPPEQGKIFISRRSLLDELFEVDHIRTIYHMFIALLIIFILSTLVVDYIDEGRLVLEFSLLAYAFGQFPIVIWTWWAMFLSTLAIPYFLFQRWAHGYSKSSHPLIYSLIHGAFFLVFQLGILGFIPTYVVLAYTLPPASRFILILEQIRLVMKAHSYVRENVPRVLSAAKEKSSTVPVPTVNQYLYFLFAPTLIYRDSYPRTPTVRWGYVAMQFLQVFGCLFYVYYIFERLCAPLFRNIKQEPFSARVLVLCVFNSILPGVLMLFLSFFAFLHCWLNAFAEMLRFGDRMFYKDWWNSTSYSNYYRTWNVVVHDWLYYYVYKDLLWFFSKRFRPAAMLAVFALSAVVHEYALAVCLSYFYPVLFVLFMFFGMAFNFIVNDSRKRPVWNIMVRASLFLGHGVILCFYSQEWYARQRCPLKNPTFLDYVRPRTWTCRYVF", "assay": "In vitro inhibitory activity against acyl coenzyme A:cholesterol acyltransferase (ACAT)", "design": "concentration or dose not given beside the values", "conditions": "concentration not given here", "how_it_was_run": "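ACAT enzyme from rat adrenal homogenate in 0.2 M KH2PO4 buffer pH 7.4, 1000g 15 min 5 °C supernatant (microsomal fraction). Supernatant + BSA (50 mg/mL) + compound at final 5.2 μg/mL + buffer preincubated 10 min 37 °C; [14C]oleoyl-CoA (0.4 μCi) added, 30 min 37 °C. Lipids extracted, TLC; cholesteryl ester zone counted. Mean % inhibition vs no-compound control; Student's t test.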"}, "[7]": {"system": "Rattus norvegicus", "assay": "In vivo triglyceride lowering activity, dosed at 0.01 % of the diet.", "assay_type": "functional", "how_it_was_run": "as §1"}},
  "data": [
    {"smiles": "CCOC(=O)c1ccc(NCCCc2ccc(N)cc2)cc1", "values": [
      {"measurement": "serum triglycerides, percent of control", "setting": "[1]", "result": 70, "unit": "%"},
      {"measurement": "serum triglycerides, percent of control", "setting": "[2]", "result": 79, "unit": "%"},
      {"measurement": "serum sterol, percent of control", "setting": "[3]", "result": 100, "unit": "%"},
      {"measurement": "serum sterol level, percent of control", "setting": "[4]", "result": 97, "unit": "%"},
      {"measurement": "Diet", "setting": "[5]", "result": 93, "unit": "%"},
      {"measurement": "inhibition", "setting": "[6]", "result": 28, "unit": "%"},
      {"measurement": "Diet", "setting": "[7]", "result": 113, "unit": "%"}
    ]}
  ]
}
